# Measurements from ChEMBL document CHEMBL1121617, “Antihypertensive ureidopiperidines” (1980).
# Activity calls are given as the source filed them. The calls are words filed in the database; no cut-off is given here.
# How the values were obtained:
# Rattus norvegicus [1] = assay: The percent fall in systolic blood pressure at 1.5 / 4 hr after peroral administration of 25 mg/kg in DOCA/saline hypertensive rats at 6 hr; assay type: functional, Artery; settings: route oral
# Procedure, shortened: (§1)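 DOCA/saline hypertensive rats, four per group, dosed orally at 50, 25 or 10 mg/kg. Mean starting systolic pressure was recorded for each group. Systolic pressure was then read 2, 6 and 24 h after dosing and reported as percentage fall from the starting value.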
# Rattus norvegicus [2] = assay: The percent fall in systolic blood pressure at 1.5 / 4 hr after peroral administration of 25 mg/kg in DOCA/saline hypertensive rats at 2 hr; assay type: functional, Artery; settings: route oral; procedure, shortened: as §1
# Rattus norvegicus [3] = assay: The percent fall in systolic blood pressure at 1.5 / 4 hr after peroral administration of 40 mg/kg in conscious renal hypertensive rats (RHR).; assay type: functional, Artery; settings: route oral
# Procedure, shortened: (§2)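 Conscious renal hypertensive rats, four per group, dosed orally. Starting systolic pressures were 160–200 mmHg. Percentage fall in systolic pressure was taken at 1.5 and/or 4 h after dosing. Falls under 10% were scored as ±.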
# Rattus norvegicus [4] = assay: The percent fall in systolic blood pressure at 1.5 / 4 hr after peroral administration of 10 mg/kg in DOCA/saline hypertensive rats at 6 hr; assay type: functional, Artery; settings: route oral; procedure, shortened: as §1
# Rattus norvegicus [5] = assay: Starting systolic blood pressure at dose of 25 mg/kg; assay type: functional, Artery; procedure, shortened: as §1
# Rattus norvegicus [6] = assay: Starting systolic blood pressure at dose of 10 mg/kg; assay type: functional, Artery; procedure, shortened: as §1
# Rattus norvegicus [7] = assay: The percent fall in systolic blood pressure at 1.5 / 4 hr after peroral administration of 10 mg/kg in DOCA/saline hypertensive rats at 24 hr; Non significant; assay type: functional, organism-based; set-up: dose 10 mg/kg; settings: Artery, at 10 mg/kg
# Rattus norvegicus [8] = assay: Starting systolic blood pressure at dose of 50 mg/kg in rat; assay type: functional, Artery
# Procedure, shortened: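 Mean systolic blood pressure before dosing for each group of four DOCA/saline hypertensive rats given 50 mg/kg orally. It indicates how far hypertension was established.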
# Rattus norvegicus [9] = assay: The percent fall in systolic blood pressure at 1.5 / 4 hr after peroral administration of 25 mg/kg in DOCA/saline hypertensive rats at 24 hr; Non significant, p>0.05; assay type: functional, organism-based; set-up: dose 25 mg/kg; settings: Artery, at 25 mg/kg
# Rattus norvegicus [10] = assay: The percent fall in systolic blood pressure at 1.5 / 4 h after peroral administration of 50 mg/kg in DOCA/saline hypertensive rats at 2 hr; assay type: functional, Artery; settings: route oral
# Rattus norvegicus [11] = assay: The percent fall in systolic blood pressure at 1.5 / 4 hr after peroral administration of 50 mg/kg in DOCA/saline hypertensive rats at 6 hr; assay type: functional, Artery; settings: route oral
# Rattus norvegicus [12] = assay: The percent fall in systolic blood pressure at 1.5 / 4 hr after peroral administration of 50 mg/kg in DOCA/saline hypertensive rats at 24 hr; assay type: functional, Artery; settings: route oral; procedure, shortened: as §1
# Rattus norvegicus [13] = assay: The percent fall in systolic blood pressure at 1.5 / 4 hr after peroral administration of 10 mg/kg in DOCA/saline hypertensive rats at 2 hr; assay type: functional, Artery; settings: route oral; procedure, shortened: as §1
# Rattus norvegicus [14] = assay: The percent fall in systolic blood pressure at 1.5 / 4 hr after peroral administration of 50 mg/kg in conscious renal hypertensive rats (RHR).; assay type: functional, Artery; settings: route oral
# Procedure, shortened: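 Conscious renal hypertensive rats, four per group, with starting systolic pressures of 160-200 mmHg, were given a single oral dose. The value is the percentage fall in systolic pressure at 1.5 h, 4 h, or both after dosing. Falls below 10% are reported as ±.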
# Rattus norvegicus [15] = assay: The percent fall in systolic blood pressure at 1.5 / 4 hr after peroral administration of 10 mg/kg in DOCA/saline hypertensive rats at 24 hr; assay type: functional, Artery; settings: route oral
# Rattus norvegicus [16] = assay: The percent fall in systolic blood pressure at 1.5 / 4 hr after peroral administration of 75 mg/kg in conscious renal hypertensive rats (RHR).; assay type: functional, Artery; settings: route oral; procedure, shortened: as §2
# Rattus norvegicus [17] = assay: Percent fall in systolic blood pressure at 1.5 / 4 hr after peroral administration of 50 mg/kg in DOCA/saline hypertensive rats at 6 h; Non significant; assay type: functional, organism-based; set-up: dose 50 mg/kg; settings: Artery, at 50 mg/kg
# Rattus norvegicus [18] = assay: The percent fall in systolic blood pressure at 1.5 / 4 h after peroral administration of 50 mg/kg in conscious DOCA/saline hypertensive rats at 24 hr; Non significant; assay type: functional, organism-based; set-up: dose 50 mg/kg; settings: Artery, at 50 mg/kg; procedure, shortened: as §1
# Rattus norvegicus [19] = assay: The percent fall in systolic blood pressure at 1.5 / 4 hr after peroral administration of 50 mg/kg in DOCA/saline hypertensive rats at 2 hr; Non significant; assay type: functional, organism-based; set-up: dose 50 mg/kg; settings: Artery, at 50 mg/kg
Structure (SMILES),Fall (Rattus norvegicus [1]) [%],Fall (Rattus norvegicus [2]) [%],Fall (Rattus norvegicus [4]) [%],SP (Rattus norvegicus [5]) [mmHg],SP (Rattus norvegicus [6]) [mmHg],SP (Rattus norvegicus [8]) [mmHg],Fall (Rattus norvegicus [9]),Fall (Rattus norvegicus [10]) [%],Fall (Rattus norvegicus [11]) [%],Fall (Rattus norvegicus [12]) [%],Fall (Rattus norvegicus [13]) [%],further results
O=C(NC1CCN(CCc2c[nH]c3ccccc23)CC1)c1ccccc1 [INDORAMIN],29,25,31,178,197,198,inactive,41,45,38,33,Activity (Rattus norvegicus [3]): 38; Fall (Rattus norvegicus [7]): inactive
O=C(CCCN1CCC(NC(=S)Nc2ccccc2)CC1)c1ccccc1,,,,,,,,,,,,Activity (Rattus norvegicus [14]): 20
O=C(NC(=O)c1cccs1)NC1CCN(CCCC(=O)c2ccc(F)cc2)CC1,28,35,36,174,171,179,Not significant,49,45,21,48,Fall (Rattus norvegicus [15]): 16%
Cc1cccc(C)c1NC(=O)NC1CCN(CCc2c[nH]c3ccccc23)CC1,,,,,,,,,,,,Activity (Rattus norvegicus [16]): <10
O=C(Nc1cccc(C(F)(F)F)c1)NC1CCN(CCc2c[nH]c3ccccc23)CC1,,,,,,208,,,,,,Fall (Rattus norvegicus [17]): Not significant; Fall (Rattus norvegicus [18]): Not significant; Fall (Rattus norvegicus [19]): Not significant
